The values that follow come from ChEMBL document CHEMBL1134534, “Phenylpiperazinylalkylamino substituted pyridazinones as potent alpha(1) adrenoceptor antagonists” (J Med Chem, 2001).

For experiment [1], the target named is T1, 5-hydroxytryptamine receptor 1A (Homo sapiens) (UniProt P08908).
T1 sequence (whole entry): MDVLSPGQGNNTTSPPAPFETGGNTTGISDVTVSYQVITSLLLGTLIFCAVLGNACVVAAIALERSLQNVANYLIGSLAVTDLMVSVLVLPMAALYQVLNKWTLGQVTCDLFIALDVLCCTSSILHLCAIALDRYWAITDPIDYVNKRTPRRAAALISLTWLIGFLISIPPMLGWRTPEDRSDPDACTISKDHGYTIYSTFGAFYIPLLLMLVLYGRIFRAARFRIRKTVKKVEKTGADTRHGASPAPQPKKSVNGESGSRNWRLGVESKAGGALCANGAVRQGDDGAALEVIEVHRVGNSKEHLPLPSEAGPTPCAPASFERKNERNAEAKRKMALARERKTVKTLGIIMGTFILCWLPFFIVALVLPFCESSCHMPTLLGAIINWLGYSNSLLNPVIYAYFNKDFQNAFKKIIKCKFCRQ
Briefly: Percent of maximum effect on binding of [35S]GTP-gamma-S, to HeLa cell membranes expressing the human 5-hydroxytryptamine 1A receptor. It is filed as functional. The gist of the method: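 [35S]GTPγS binding on human 5-HT1A-expressing HeLa membranes, with 30 µM GDP, compound 100 µM–0.1 nM, 20 min then 30 min at 30 °C. Stimulation given as percent increase over basal, with the maximal 5-HT response set to 100%. Emax taken from the nonlinear curve fit; 2–3 experiments.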
A general note: GTPγS is a poorly hydrolysed GTP analogue; its binding reports G protein activation.

Experiment [2] has as its target T2, 5-hydroxytryptamine receptor 1A (Homo sapiens, UniProt P08908).
T2 sequence (P08908 whole entry): T1 sequence (whole entry)
Briefly: Binding affinity towards human cloned 5-hydroxytryptamine 1A receptor using [3H]8-OH-DPAT as radioligand.

For experiment [3], the target named is T2, 5-hydroxytryptamine receptor 1A. Briefly: Ability to influence the binding of [35S]GTP-gamma-S, to HeLa cell membranes expressing the human 5-hydroxytryptamine 1A receptor. It is filed as functional. The procedure, abridged:
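Membranes from HeLa cells stably expressing human 5-HT1A, in 20 mM HEPES, 3 mM MgSO4, 120 mM NaCl pH 7.4. Preincubated 20 min at 30 °C with 30 µM GDP and compound (100 µM to 0.1 nM), then [35S]GTPγS (150–250 pM) added for a further 30 min at 30 °C. Nonspecific binding defined with 10 µM GTPγS. Filtration, scintillation counting. pEC50 from nonlinear curve fit; 2–3 experiments.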

The target in experiment [4] is T3, Alpha-1A adrenergic receptor (Homo sapiens, UniProt P35348).
T3 sequence (P35348 whole entry): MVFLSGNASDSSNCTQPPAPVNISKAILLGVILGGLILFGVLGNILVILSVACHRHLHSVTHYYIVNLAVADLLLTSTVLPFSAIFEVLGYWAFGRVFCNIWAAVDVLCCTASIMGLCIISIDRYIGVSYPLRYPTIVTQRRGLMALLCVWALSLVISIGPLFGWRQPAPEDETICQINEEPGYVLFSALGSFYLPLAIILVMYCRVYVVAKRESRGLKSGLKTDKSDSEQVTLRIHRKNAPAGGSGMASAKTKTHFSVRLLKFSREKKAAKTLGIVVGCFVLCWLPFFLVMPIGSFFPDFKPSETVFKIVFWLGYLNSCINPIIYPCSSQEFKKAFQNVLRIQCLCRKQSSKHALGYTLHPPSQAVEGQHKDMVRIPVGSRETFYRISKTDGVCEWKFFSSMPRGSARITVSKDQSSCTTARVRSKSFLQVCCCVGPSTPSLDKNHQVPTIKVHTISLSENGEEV
Briefly: Binding affinity towards human cloned alpha-1A-adrenoceptor using [3H]prazosin as radioligand.

Experiment [5] concerns the target T4, Alpha-1A adrenergic receptor (Homo sapiens) (UniProt P35348).
T4 sequence (whole entry): T3 sequence (P35348 whole entry)
Briefly: Experimental binding affinity for alpha-1A-adrenergic receptor. The procedure, abridged:
(§1)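 Membranes (30 µg protein) from CHO cells stably transfected with each human α1 subtype. Nonspecific binding defined with 10 µM phentolamine. Filtration. IC50 from curve fit, converted to Ki by Cheng–Prusoff. Triplicates; 2–3 experiments.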

Experiment [6] addresses T5, Alpha-1B adrenergic receptor (Homo sapiens, UniProt P35368).
T5 sequence (P35368 whole entry): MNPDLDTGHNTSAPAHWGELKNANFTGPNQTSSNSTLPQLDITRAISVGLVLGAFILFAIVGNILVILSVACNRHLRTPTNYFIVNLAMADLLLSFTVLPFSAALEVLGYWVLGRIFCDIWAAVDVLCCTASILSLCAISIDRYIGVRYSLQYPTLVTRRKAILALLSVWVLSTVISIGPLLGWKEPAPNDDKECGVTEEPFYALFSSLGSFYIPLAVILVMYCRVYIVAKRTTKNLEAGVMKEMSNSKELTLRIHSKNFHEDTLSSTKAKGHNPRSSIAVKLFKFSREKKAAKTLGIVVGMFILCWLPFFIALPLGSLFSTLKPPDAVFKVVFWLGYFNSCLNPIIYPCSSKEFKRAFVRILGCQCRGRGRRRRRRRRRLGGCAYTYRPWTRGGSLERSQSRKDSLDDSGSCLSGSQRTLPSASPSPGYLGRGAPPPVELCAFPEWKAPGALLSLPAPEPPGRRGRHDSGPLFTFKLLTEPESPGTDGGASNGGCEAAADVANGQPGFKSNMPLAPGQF
Briefly: Binding affinity towards human cloned alpha-1B-adrenoceptor using [3H]prazosin as radioligand.

Experiment [7] deals with T6, Alpha-1B adrenergic receptor (Homo sapiens) (UniProt P35368).
T6 sequence (whole entry): T5 sequence (P35368 whole entry)
Briefly: Experimental binding affinity for alpha-1B-adrenergic receptor. The gist of the method: as §1

The target in experiment [8] is T7, Alpha-1D adrenergic receptor (Homo sapiens, UniProt P25100).
T7 sequence (P25100 whole entry): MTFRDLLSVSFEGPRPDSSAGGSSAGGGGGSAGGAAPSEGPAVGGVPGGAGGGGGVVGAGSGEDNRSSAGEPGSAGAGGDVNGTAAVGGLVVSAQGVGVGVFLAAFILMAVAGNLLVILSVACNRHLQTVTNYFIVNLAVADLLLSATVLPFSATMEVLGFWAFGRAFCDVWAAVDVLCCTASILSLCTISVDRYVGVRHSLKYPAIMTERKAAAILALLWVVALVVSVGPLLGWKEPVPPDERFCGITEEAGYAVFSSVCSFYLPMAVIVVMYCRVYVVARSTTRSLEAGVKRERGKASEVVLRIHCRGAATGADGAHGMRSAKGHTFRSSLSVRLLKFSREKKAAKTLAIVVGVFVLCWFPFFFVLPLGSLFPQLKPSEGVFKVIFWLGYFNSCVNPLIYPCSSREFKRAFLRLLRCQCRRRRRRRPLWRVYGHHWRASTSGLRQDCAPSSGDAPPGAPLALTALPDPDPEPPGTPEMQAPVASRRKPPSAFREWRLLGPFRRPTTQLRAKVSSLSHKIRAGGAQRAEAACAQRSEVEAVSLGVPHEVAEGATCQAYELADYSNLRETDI
Briefly: Binding affinity towards human cloned alpha-1D-adrenoceptor using [3H]prazosin as radioligand.

Experiment [9] has as its target T8, Alpha-1D adrenergic receptor (Homo sapiens) (UniProt P25100).
T8 sequence (whole entry): T7 sequence (P25100 whole entry)
Briefly: Experimental binding affinity for alpha-1D-adrenergic receptor. The procedure, abridged:
as §1

In [1], `CCC(=O)c1c(-c2ccccc2)nn(C)c(=O)c1NCCN1CCN(c2ccccc2OC)CC1` returned an Effect of 19%. The Ki (usually the dissociation constant of the complex between target and ligand, obtained from inhibition or displacement) in experiment [2] was determined as 4.06 nM; in [4], 0.19 nM; in experiment [6] it was 1.45 nM; in experiment [8] it was 0.25 nM. The half-maximal effective concentration (EC50) (usually the concentration that produces a half-maximal response) in experiment [3] is 2.51 nM. Also, the pK1a in experiment [5] was found to be 9.72. This molecule also displayed a pK1b in experiment [7] of 8.84. For the same molecule, the pK1d in experiment [9] came out at 9.6.
With `COc1ccccc1N1CCN(CCCNc2c(C(C)=O)c(C)nn(C)c2=O)CC1`, the Effect in [1] came out at 17%. Also, the inhibition constant (Ki) in experiment [2] turned out to be 1.48 nM; in experiment [4], 0.89 nM; in [6] it was 53.4 nM; in [8] it was 34.5 nM. In experiment [3], this molecule gave an EC50 of 1.58 nM. The molecule further yielded a pK1a in [5] of 9.09. In addition, the pK1b in experiment [7] came to 7.27. In experiment [9], this molecule yielded a pK1d of 7.46.
